Source: ChEMBL document CHEMBL1150225, “Cytotoxic cholestane glycosides from the bulbs of Ornithogalum saundersiae” (J Nat Prod, 2001)
pIC50: −log10 of the molar value.

Tested on: HL-60
Test: Cytotoxicity against human HL60 cells after 72 hrs by MTT assay
Format: functional, cell-based
Details: HL-60, 72 h
How it was run: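 HL-60 leukemia cells kept in RPMI 1640 with 10% fetal bovine serum, L-glutamine, 100 units/mL penicillin and 100 μg/mL streptomycin. Cells at 3 × 10^4 cells/mL exposed continuously to compound for 72 h. Growth read by MTT reduction. IC50 (50% inhibition) calculated from each compound's dose–response curve.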

COc1ccc(C(=O)O[C@H]2[C@H](O[C@@H]3[C@@H](OC(C)=O)[C@H](O[C@H]4C[C@H]5[C@@H]6CC=C7C[C@@H](O)CC[C@]7(C)[C@H]6CC[C@]5(C)[C@@]4(O)[C@H](C)C(=O)CCC(C)C)OC[C@@H]3O)OC[C@@H](O[C@@H]3O[C@H](CO)[C@@H](O)[C@H](O)[C@H]3O)[C@@H]2O)cc1OC
pIC50: 7.80
